An excerpt weighted towards active compounds, which were near 8.7% of everything screened.
Ecoli tolC: E. coli tolC mutant growth inhibition. E. coli BW25113 tolC mutant growth, OD615. growth inhibition, % at 10 µM (by protocol). actives 2.2% (n = 65,000). AID 573;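 active = growth inhibition at or above a cutoff equal to the mean over every tested compound plus 3 SD, cut at about 60% in these data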;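 also: growth measured after 20 h incubation at 37 °C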
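Test system: tolC-deleted E. coli BW25113; medium: LB with kanamycin 50 µg/mL; compound: single-point testing at 10 µM; incubation: 20 h compound exposure of bacteria at 37 °C; signal: OD at 615 nm; evaluation: growth inhibition in percent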
Cav32 inh: blocks human Cav3.2 T-type calcium channel. actives 4% (n = 100,000). B-score at 10 µM. O95180. Cav3.2-expressing cells, Fluo-4 calcium fluorescence FDSS; hits give low values;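 active = single-dose well whose peak fluorescence ratio is a statistical outlier from its plate by either plate-standardised score or position-corrected B-score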
Ecoli WT expand: E. coli BW25113 growth inhibition, expanded screen; growth inhibition, % at 100 µM; actives 0.15% (n = 98,000); OD600 absorbance;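 active = growth inhibition above about 50% at one test dose, limit read from the data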;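 also: growth measured after 20 h incubation at 37 °C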
PostGolgi yeast: growth inhibition of a yeast mutant, post-Golgi transport screen; post-Golgi transport phenotypic cell assay; inhibition, % at 10 µM; actives 0.9% (n = 98,000); AID 739;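 also: yeast cells grown in 1536-well plates; yeast grown about 18 h at 30C before absorbance read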
PTK2B oligo ant: antagonists of human Pyk2 oligomerization | Q293 cells, Pyk2 FERM NanoBiT luminescence; hits give low values | z-score (the deposit names both 25 µM and 10 µM) | actives 0.83% (n = 99,000);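 active = Z-score of -3 or lower, scaled per plate to the spread of control and sample wells; inactive = z-score above -3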;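 also: negative z-score means lost luminescence so less FERM oligomerization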
PostGolgi ctrl: yeast control strain growth, post-Golgi counter-screen; inhibition, % at 10 µM; AID 738; actives 5% (n = 98,000); efflux-deficient yeast background strain, growth absorbance A615, 16 h
Starred values were filed as active, the others as inactive; / = not tested or not shown. Rule as the data show it, unless noted: active = inhibition above about 30%; inactive = the rest.

SMILES	Ecoli tolC	Cav32 inh	Ecoli WT expand	PostGolgi yeast	PTK2B oligo ant	PostGolgi ctrl
COc1cc(CCCN2C(N)=NC[C@@H]2Cc2ccc(O)cc2)cc(OC)c1OC	/	0.0478	/	/	/	/
O=C(NC(=S)Nc1cccc(Cl)c1N1CCCCC1)c1ccco1	/	-0.3	-5.0	21.6	-1.01	36.9*
CCCCCn1c(CN2CCN(c3cc(Cl)ccc3C)CC2)nc2c1c(=O)[nH]c(=O)n2C	1.8	-4.44*	3.0	-1.6	-0.26	55.8*
Cc1cc(Cl)ccc1NC(=O)CSc1nnc(Cc2cccs2)n1Cc1ccco1	74.6*	-7.65*	-7.0	0.0	0.03	25.1
CCCCCn1c(N2CCN(c3cccc(Cl)c3)CC2)nc2c1c(=O)[nH]c(=O)n2C	-1.0	-5.44*	-3.0	27.5	0.39	19.7
CCOC(=O)c1c(N)sc2c1CCC(C)C2 (configuration not stated)	8.8	-0.0632	18.0	8.3	1.49	11.8
COc1cccc(C2C(C(C)=O)=C(O)C(=O)N2CCc2c[nH]c3ccccc23)c1 (configuration not stated)	/	1.02	3.0	-7.0	0.72	11.6
N#C/C(=C\Nc1ccccc1O)c1nc2ccccc2o1	/	/	/	/	-3.35*	/
Cc1ccc(-c2nc(CS(=O)CC(=O)NCc3ccc(Cl)cc3)c(C)o2)cc1 (configuration not stated)	-8.4	-5.99*	-12.0	4.5	/	4.3
CCn1cnc2sc(C(=O)N(Cc3ccc(N(C)C)cc3)Cc3ccco3)c(C)c2c1=O	4.7	-3.89	-8.0	11.6	0.02	39.1*
CCOc1ccc(N(CC(=O)NC2CCCC2)S(=O)(=O)c2c(C)[nH]c(=O)[nH]c2=O)cc1	-11.5	0.724	-4.0	-5.3	/	-0.5
O=c1c2ccccc2n(Cc2ccc(F)cc2)c(=O)n1C1CCCC1	75.6*	/	-11.0	8.7	-1.29	14.0
Cc1cccc(NC(=O)CSc2nc3ccccc3o2)c1	/	-6.94*	17.0	0.7	2.06	5.2
COCC(C)NS(=O)(=O)c1ccc(NC(=O)C(Cc2ccccc2)NC(N)=O)cc1 (configuration not stated)	-9.5	-0.0703	6.0	-1.3	0.43	2.7
O=C(NCC1COc2ccccc2O1)Nc1ccccc1F (configuration not stated)	10.0	-2.66	13.0	-8.8	-0.76	1.1
COC(=O)/C=C1\S/C(=N/NC(=O)c2ccccc2)NC1=O	/	0.248	-14.0	-2.3	-0.6	-0.6
Cc1cccc(NC(=O)c2cccc(NS(=O)(=O)c3ccc(Cl)cc3)c2)c1	/	-9.59*	2.0	-2.0	1.53	-7.2
CCc1ccc(N=c2c([N+](=O)[O-])nn(-c3ccccc3)n2O)cc1	/	-2.09	15.0	6.9	-1.67	33.6*
N#CCCCN1C(=O)C(O)(CC(=O)c2ccc3c(c2)OCCO3)c2ccccc21 (configuration not stated)	7.2	0.68	-5.0	-6.6	-1.01	-2.4
CCOC(=O)C1=C(C)NC(C)=C(C(=O)OCC)C1c1sccc1C	/	-4.1	8.0	-7.4	-3.33*	38.3*
CCC1SC(=NC(=O)c2ccc(Cl)c(Cl)c2)NC1=O (configuration not stated)	37.9	-0.164	10.0	-3.5	0.2	35.3*
CCCCN(Cc1ccccc1)S(=O)(=O)c1cc(Br)cc2c1N(C(C)=O)C(C)C2 (configuration not stated)	/	-3.26*	-15.0	9.6	-2.43	36.2*
Cc1cc(C)n(CC(O)Cn2c3ccccc3c3ccccc32)n1 (configuration not stated)	/	-4.15	4.0	-2.3	-2.44	19.4
CCOc1cc(S(=O)(=O)N2CCC(C(N)=O)CC2)ccc1F	/	0.658	3.0	0.5	0.08	-3.6
CC(C)CC(NC(=O)C(Cc1ccc(OCc2ccccc2)cc1)NC(=O)OC(C)(C)C)C(N)=O (configuration not stated)	/	-4.79*	1.0	-0.2	0.72	9.4
SMILES	Ecoli tolC	Cav32 inh	Ecoli WT expand	PostGolgi yeast	PTK2B oligo ant	PostGolgi ctrl
Cc1cccc(C)c1OCC(O)CN1CCC(CN2C(=O)c3cccc4cccc(c34)C2=O)CC1 (configuration not stated)	/	-3.81	-5.0	2.8	0.31	-4.3
Nc1cccc2nc3ccccc3cc12	/	0.073	57.0*	9.4	/	14.5
CCOC(=O)C1=C(C)NC(C)=C(C(=O)OCC)C1c1ccc(O)cc1	12.9	0.131	12.0	6.0	-1.96	-12.6
CCN(Cc1ccccc1)S(=O)(=O)c1ccc(C(=O)N2CCN(c3nc4ccccc4s3)CC2)cc1	/	/	/	/	-0.8	/
CCC(=O)c1ccc(N2CCN(C(=O)COc3ccc(F)cc3)CC2)c(F)c1	28.8	-0.618	-3.0	-10.2	0.76	31.2*
COc1cc(-c2nnc(CSc3nc4ccccc4s3)o2)cc(OC)c1OC	27.4	-1.77	-12.0	6.9	/	18.5
CCC(C)(C(=O)NC1CCCCC1)N(Cc1ccco1)C(=O)c1ccccn1 (configuration not stated)	/	-1.01	8.0	16.3	0.87	2.1
CCOC(=O)N1CCN(CC(=O)Nc2c(C(=O)OC)[nH]c3ccc(Cl)cc23)CC1	86.3*	/	0.0	5.8	0.16	12.8
CN1CCN(C(=O)CN(CCc2ccccc2)S(C)(=O)=O)CC1	/	/	-3.0	8.0	-0.33	16.5
O=C(CSc1ccc2nnc(-c3cccnc3)n2n1)NCc1ccc2c(c1)OCO2	-8.2	0.563	8.0	4.3	/	0.8
OC(COc1c(Cl)cc(Cl)cc1Cl)CN1CCCCC1 (configuration not stated)	1.9	-2.9*	6.0	0.0	-0.34	0.3
O=C(CSc1nnc(CNc2cccc(Cl)c2)o1)OC1CCCCC1	/	-3.33	2.0	24.6	0.09	31.4*
COc1ccc(NS(=O)(=O)Cc2ccccc2Cl)cn1	-20.8	-0.714	4.0	-7.2	-0.59	0.6
O=C(CSc1nnc(-c2ccc(O)cc2)n1Cc1ccco1)c1cccs1	18.9	0.0267	-1.0	6.0	-1.13	-2.3
CC1CC(C)(C)N(C(=O)CSc2ccc(-c3ccc(F)cc3)nn2)c2ccccc21 (configuration not stated)	/	-2.27	-5.0	-23.2	-0.28	36.5*
N#CC1=C(N)N(c2ccccc2)C(c2ccco2)C1(C#N)C#N (configuration not stated)	-0.7	1.31	7.0	10.5	-1.24	2.9
Cc1nn(-c2ccc(C(=O)O)cc2)c(N)c1-c1ccccc1	-13.6	/	-17.0	4.0	0.38	8.7
CCN(CC)C(=O)CSC1=C(C#N)C(c2cccs2)C=C(C)N1 (configuration not stated)	4.7	-0.608	-5.0	-8.3	-2.48	19.1
Cc1c(NS(=O)(=O)c2cccc3nsnc23)c(=O)n(-c2ccccc2)n1C	7.3	/	/	/	/	/
Cc1noc(NS(=O)(=O)c2ccc(N/C=C\C(=O)c3ccc4c(c3)OCO4)cc2)c1C	/	-0.0102	25.0	-6.7	-0.64	38.0*
CCC(CC)C(=O)Nc1cc(C)c2c(=O)oc3ccccc3c2n1	8.6	-0.677	-3.0	29.1	/	33.9*
Cc1cc2n(n1)C(c1ccc(O)cc1)Nc1ccccc1-2 (configuration not stated)	5.5	0.743	4.0	2.1	-0.79	12.7
COc1c(Cl)cc(C(=O)Nc2ccccc2-c2ccccc2)cc1Cl	/	/	-26.0	8.0	-0.87	13.6
CCOc1ccc(Nc2ncnc3c2cnn3Cc2ccccc2)cc1	/	-2.66	-5.0	8.5	-3.13*	14.4
COC(=O)c1ccc(NC(=O)N2CCC(O)(c3cccnc3)CC2)cc1	/	/	-5.0	1.6	0.68	7.0
CCOC(=O)/C=c1\s/c(=C\c2c(OCC)ccc3ccccc23)c(=O)n1CC(=O)NCC1CCCO1 (configuration not stated)	/	-6.42*	-10.0	-0.5	-1.89	10.8
